# Assay results as given in paper PMC4062594 (Nature chemical biology, 2014).
# Entries after “also recorded” stand apart in the source; their conditions may differ.
# What was measured:
# 10A.B2 cells = experiment: Cell migration assay; assay type: cell-based; details: 2D culture, similar extent to PTP1B-directed shRNA
# PTP1B1-405 [1] = molecular target: T1, PTP1B1-405 (Homo sapiens, UniProt P18031); experiment: Gel filtration
# T1 sequence (P18031 1-405): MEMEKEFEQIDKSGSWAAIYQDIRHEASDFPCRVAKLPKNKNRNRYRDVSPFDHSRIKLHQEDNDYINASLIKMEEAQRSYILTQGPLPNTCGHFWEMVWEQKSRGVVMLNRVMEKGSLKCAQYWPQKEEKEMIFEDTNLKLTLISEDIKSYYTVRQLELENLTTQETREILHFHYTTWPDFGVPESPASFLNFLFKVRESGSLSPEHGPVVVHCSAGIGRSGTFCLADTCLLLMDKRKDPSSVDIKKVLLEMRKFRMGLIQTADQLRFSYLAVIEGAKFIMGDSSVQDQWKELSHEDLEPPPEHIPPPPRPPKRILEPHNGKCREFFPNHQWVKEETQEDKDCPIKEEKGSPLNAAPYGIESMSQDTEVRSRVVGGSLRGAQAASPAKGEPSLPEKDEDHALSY
# [2] = system: PTP1B V370, S372 and R373 to alanine; experiment: PTP assay, alanine point mutants; assay type: biochemical, human; details: data not shown
# CFP-PTP1B1-321-YFP = molecular target: T2, CFP-PTP1B1-321-YFP (Homo sapiens, UniProt P18031); experiment: Intramolecular FRET titration; assay type: binding; details: excitation at 440 nm, 0–5 μM MSI-1436
# T2 sequence (P18031 1-321): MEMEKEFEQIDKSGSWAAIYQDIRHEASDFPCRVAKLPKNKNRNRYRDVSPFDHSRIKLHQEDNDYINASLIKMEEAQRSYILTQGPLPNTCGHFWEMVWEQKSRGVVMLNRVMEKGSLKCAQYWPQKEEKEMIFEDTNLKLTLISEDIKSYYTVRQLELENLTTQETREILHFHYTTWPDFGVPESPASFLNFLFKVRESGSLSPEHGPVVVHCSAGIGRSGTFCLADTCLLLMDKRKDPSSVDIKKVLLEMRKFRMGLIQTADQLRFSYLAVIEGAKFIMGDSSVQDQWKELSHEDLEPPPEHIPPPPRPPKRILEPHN
# PTP1B (1-346) = molecular target: T3, PTP1B (1-346) (Homo sapiens, UniProt P18031); experiment: PTP assay, truncation mutant; assay type: biochemical; details: similar to PTP1B1-321
# T3 sequence (P18031 1-346): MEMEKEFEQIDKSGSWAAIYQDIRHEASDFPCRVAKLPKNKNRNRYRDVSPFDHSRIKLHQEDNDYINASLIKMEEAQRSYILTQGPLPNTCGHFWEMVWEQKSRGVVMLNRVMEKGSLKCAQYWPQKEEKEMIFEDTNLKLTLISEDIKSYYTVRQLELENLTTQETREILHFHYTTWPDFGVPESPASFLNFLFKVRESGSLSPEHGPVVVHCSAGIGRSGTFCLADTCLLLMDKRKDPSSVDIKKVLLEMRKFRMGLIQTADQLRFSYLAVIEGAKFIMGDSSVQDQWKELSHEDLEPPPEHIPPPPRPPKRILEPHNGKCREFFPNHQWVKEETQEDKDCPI
# In short: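 Continuous fluorescence PTP assay with 10 nM purified PTP1B and 10 μM DiFMUP substrate. Emission at 450 nm was monitored for 20 minutes.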
# [3] = molecular target: T4, PTP1B in tumor lysates from NDL2 mice (Mus musculus, UniProt P35821); experiment: Binding assay with bead-immobilized compound in tumor lysates; details: confirmed by immunoblotting
# T4 sequence (P35821 1-432): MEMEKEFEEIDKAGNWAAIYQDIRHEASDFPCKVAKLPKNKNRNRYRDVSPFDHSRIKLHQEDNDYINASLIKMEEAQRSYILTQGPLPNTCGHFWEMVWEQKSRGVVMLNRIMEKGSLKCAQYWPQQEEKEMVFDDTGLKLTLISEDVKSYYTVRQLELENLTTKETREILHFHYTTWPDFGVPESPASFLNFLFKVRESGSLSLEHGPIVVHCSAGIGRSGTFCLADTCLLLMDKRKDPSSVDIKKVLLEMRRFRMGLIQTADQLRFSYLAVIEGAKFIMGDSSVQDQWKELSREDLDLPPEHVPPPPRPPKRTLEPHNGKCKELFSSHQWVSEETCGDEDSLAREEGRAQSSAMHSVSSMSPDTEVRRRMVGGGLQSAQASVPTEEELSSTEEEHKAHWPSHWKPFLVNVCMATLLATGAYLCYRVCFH
# In short: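 Test compound was coupled through its primary amine to NHS-activated magnetic beads (1 mM, 100 mM triethylamine, 8 h, 4°C), and free NHS groups were blocked with 0.8 M aminoethanol. Beads were incubated with 0–1 mg NDL2 tumour lysate protein and washed. Bound protein was eluted by heat in SDS sample buffer, run on 10% SDS-PAGE and identified by immunoblotting. Beads carrying a related amine compound served as negative control.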
# PTP1B1-321 [4] = molecular target: T5, PTP1B1-321 (Homo sapiens, UniProt P18031); experiment: Direct binding assay with [3H]-MSI-1436; details: scintillation counting
# T5 sequence (P18031 1-321): T2 sequence (P18031 1-321)
# In short: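 Protein was captured on Ni-NTA beads (10 min, 25°C) and washed three times with buffer containing 150 mM NaCl. Bound ligand was measured by scintillation and bead-bound protein by BCA. Free ligand was calculated as total minus bound, for Scatchard analysis.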
# PTP1B1-321 [5] = molecular target: T5, PTP1B1-321; experiment: PTP assay with DiFMUP substrate; assay type: biochemical
# PTP1B1-405 [6] = molecular target: T1, PTP1B1-405; experiment: Direct binding assay with [3H]-MSI-1436
# [7] = patients; cited from earlier work
# [8] = system: NDL2 mammary tumors and lung metastasis; experiment: NDL2 transgenic mouse model of breast cancer; assay type: in vivo
# In short: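 NDL2 mice with palpable tumours were randomised to saline or test compound (5 or 10 mg/kg, 100 μl) i.p. every third day for 45 days, using freshly prepared solutions. Animals were killed after 45 d, and tumours were removed, counted and weighed. Whole lungs were sectioned, H&E-stained and scored for metastases. Groups had six animals; Student t-test was used.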
# [9] = 5 mg/kg intraperitoneally every third day, relative to control
compound,measurement,setting,value
"CC(C)[C@@H](CC[C@@H](C)[C@H]1CC[C@H]2[C@@H]3[C@H](O)C[C@H]4C[C@@H](NCCCNCCCCNCCCN)CC[C@]4(C)[C@H]3CC[C@]12C)OS(=O)(=O)O [MSI-1436, Trodusquemine]",migration,10A.B2 cells,inhibited migration
same,oligomerization of the phosphatase,PTP1B1-405 [1],did not cause the phosphatase to oligomerize
same,calculated molecular weight of PTP1B1-405,PTP1B1-405 [1]; in the presence of the inhibitor (~47k in the absence),~ 43 k
same,effect of alanine mutations on inhibition by MSI-1436,[2],did not affect
same,FRET,CFP-PTP1B1-321-YFP,did not result in FRET
same,inhibitory potency compared to PTP1B1-405 and PTP1B1-394,PTP1B (1-346),lower
same,retention of 50 kDa band (PTP1B) by compound beads,[3],PTP1B was cleared from the lysate; also recorded: retained
same,stoichiometry,PTP1B1-321 [4],1 mol/mol
same,mode of inhibition,PTP1B1-321 [5],reversible non-competitive inhibitor
same,Hill coefficient,PTP1B1-405 [6]; Hill plot,1.3
same,stoichiometry,PTP1B1-405 [6]; scintillation counting,2 mol/mol
same,tolerability,[7],well tolerated
same,tumor number,[8]; [9],marked decrease
same,tumor size,[8]; [9],marked decrease
same,lung metastasis,[8]; 5 or 10 mg/kg intraperitoneally every third day,essentially abrogated
